In brackets after ≈: the same amount, converted by molar mass.
Experiments:
Assay type in all cases: functional
Escherichia coli = experiment: Anti-bacterial activity was tested against Gram-negative EC-1 bacterium
Procedure, shortened: (§1)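 Standard microtitration MIC determination (µg/mL) against four representative Gram-negative and Gram-positive bacterial strains.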

[1] = system: Mycolicibacterium fortuitum; experiment: Anti-bacterial activity tested against Mycobacterium fortuitum (ATCG 6841)
[2] = system: Mycolicibacterium smegmatis; experiment: Anti-bacterial activity tested against Mycobacterium smegmatis (ATCG 19420)
Staphylococcus aureus = experiment: Anti-bacterial activity was tested against Gram-positive SA-13 bacterium; procedure, shortened: as §1
Streptococcus pyogenes = experiment: Anti-bacterial activity tested against Gram-positive SP1-1 bacterium; procedure, shortened: as §1
Pseudomonas aeruginosa = experiment: Anti-bacterial activity tested against Gram-negative PA-7 bacterium; procedure, shortened: as §1

SMILES	MIC (Escherichia coli) [µg/mL]	MIC [1] [µg/mL]	MIC [2] [µg/mL]	MIC (Staphylococcus aureus) [µg/mL]	MIC (Streptococcus pyogenes) [µg/mL]	MIC (Pseudomonas aeruginosa) [µg/mL]
CC1(CN)CCN(c2cc3c(cc2F)c(=O)c(C(=O)O)cn3C2CC2)C1 (stereo unspecified)	0.4 (≈ 1.11 µM)	< 0.03	0.06 (≈ 0.167 µM)	0.1 (≈ 0.278 µM)	0.05 (≈ 0.139 µM)	0.4 (≈ 1.11 µM)
CN1CCN(c2cc3c(cc2F)c(=O)c(C(=O)O)cn3C2CC2)CC1	0.05 (≈ 0.145 µM)	0.06 (≈ 0.174 µM)	0.25 (≈ 0.724 µM)	0.2 (≈ 0.579 µM)	1.6 (≈ 4.63 µM)	0.4 (≈ 1.16 µM)
CC(C)(C)n1cc(C(=O)O)c(=O)c2cc(F)c(N3CCNCC3)cc21	0.2 (≈ 0.576 µM)	< 0.03	0.13 (≈ 0.374 µM)	0.8 (≈ 2.3 µM)	1.6 (≈ 4.61 µM)	0.4 (≈ 1.15 µM)
CC(C)N1CCN(c2cc3c(cc2F)c(=O)c(C(=O)O)cn3C2CC2)CC1	0.1 (≈ 0.268 µM)	0.25 (≈ 0.669 µM)	0.25 (≈ 0.669 µM)	0.2 (≈ 0.536 µM)	0.8 (≈ 2.14 µM)	1.6 (≈ 4.28 µM)
CN(C)CC1CCN(c2cc3c(cc2F)c(=O)c(C(=O)O)cn3C2CC2)C1 (stereo unspecified)	0.2 (≈ 0.536 µM)	0.13 (≈ 0.348 µM)	0.5 (≈ 1.34 µM)	0.2 (≈ 0.536 µM)	0.2 (≈ 0.536 µM)	0.8 (≈ 2.14 µM)
CC1CN(c2cc3c(cc2F)c(=O)c(C(=O)O)cn3C2CC2)CCN1 (stereo unspecified)	0.05 (≈ 0.145 µM)	0.06 (≈ 0.174 µM)	0.25 (≈ 0.724 µM)	0.8 (≈ 2.32 µM)	0.8 (≈ 2.32 µM)	0.2 (≈ 0.579 µM)
CC(C)(C)n1cc(C(=O)O)c(=O)c2cc(F)c(N3CCC(N)C3)cc21 (stereo unspecified)	0.2 (≈ 0.576 µM)	0.06 (≈ 0.173 µM)	0.13 (≈ 0.374 µM)	0.4 (≈ 1.15 µM)	0.4 (≈ 1.15 µM)	0.4 (≈ 1.15 µM)
CNCC1CCN(c2cc3c(cc2F)c(=O)c(C(=O)O)cn3C(C)(C)C)C1 (stereo unspecified)	0.4 (≈ 1.07 µM)	0.13 (≈ 0.346 µM)	0.25 (≈ 0.666 µM)	0.2 (≈ 0.533 µM)	0.2 (≈ 0.533 µM)	1.6 (≈ 4.26 µM)
CCn1cc(C(=O)O)c(=O)c2cc(F)c(N3CC(C)NC(C)C3)cc21 (stereo unspecified)	0.4 (≈ 1.15 µM)	0.13 (≈ 0.374 µM)	1 (≈ 2.88 µM)	0.8 (≈ 2.3 µM)	> 3.1	3.1 (≈ 8.92 µM)
CCCCN1CCN(c2cc3c(cc2F)c(=O)c(C(=O)O)cn3C2CC2)CC1	0.1 (≈ 0.258 µM)	1 (≈ 2.58 µM)	0.5 (≈ 1.29 µM)	0.4 (≈ 1.03 µM)	> 3.1	1.6 (≈ 4.13 µM)
O=C(O)c1cn(C2CC2)c2cc(N3CCNCC3)c(F)cc2c1=O [CIPROFLOXACIN]		0.06 (≈ 0.181 µM)	0.25 (≈ 0.754 µM)		0.4 (≈ 1.21 µM)	0.2 (≈ 0.604 µM)
CC(C)CN1CCN(c2cc3c(cc2F)c(=O)c(C(=O)O)cn3C2CC2)CC1	0.2 (≈ 0.516 µM)	1 (≈ 2.58 µM)	0.25 (≈ 0.645 µM)	0.4 (≈ 1.03 µM)	1.6 (≈ 4.13 µM)	1.6 (≈ 4.13 µM)
CCn1cc(C(=O)O)c(=O)c2cc(F)c(N3CCC(CNC)C3)cc21 (stereo unspecified)	3.1 (≈ 8.92 µM)	2 (≈ 5.76 µM)	8 (≈ 23 µM)	1.6 (≈ 4.61 µM)	0.4 (≈ 1.15 µM)	> 3.1
CCN1CCN(c2cc3c(cc2F)c(=O)c(C(=O)O)cn3C2CC2)CC1 [ENROFLOXACIN]	0.05 (≈ 0.139 µM)	0.06 (≈ 0.167 µM)	0.13 (≈ 0.362 µM)	0.2 (≈ 0.556 µM)	0.8 (≈ 2.23 µM)	0.8 (≈ 2.23 µM)
CCNCC1CCN(c2cc3c(cc2F)c(=O)c(C(=O)O)cn3C2CC2)C1 (stereo unspecified)	0.1 (≈ 0.268 µM)	0.5 (≈ 1.34 µM)	0.5 (≈ 1.34 µM)	0.8 (≈ 2.14 µM)	0.8 (≈ 2.14 µM)	1.6 (≈ 4.28 µM)
CC1CN(c2cc3c(cc2F)c(=O)c(C(=O)O)cn3C(C)(C)C)CC(C)N1 (stereo unspecified)	0.2 (≈ 0.533 µM)	0.06 (≈ 0.16 µM)	0.06 (≈ 0.16 µM)	0.4 (≈ 1.07 µM)	> 3.1	1.6 (≈ 4.26 µM)

The next lines start with the values.

MIC (Escherichia coli) [µg/mL]	MIC [1] [µg/mL]	MIC [2] [µg/mL]	MIC (Staphylococcus aureus) [µg/mL]	MIC (Streptococcus pyogenes) [µg/mL]	MIC (Pseudomonas aeruginosa) [µg/mL]	SMILES
0.2 (≈ 0.464 µM)	0.13 (≈ 0.301 µM)	0.25 (≈ 0.579 µM)	0.1 (≈ 0.232 µM)	0.1 (≈ 0.232 µM)	0.8 (≈ 1.85 µM)	CNCC1CCN(c2cc3c(cc2F)c(=O)c(C(=O)O)cn3-c2ccc(F)cc2F)C1 (stereo unspecified)
0.4 (≈ 0.898 µM)	0.5 (≈ 1.12 µM)	0.5 (≈ 1.12 µM)	0.2 (≈ 0.449 µM)	0.1 (≈ 0.224 µM)	1.6 (≈ 3.59 µM)	CCNCC1CCN(c2cc3c(cc2F)c(=O)c(C(=O)O)cn3-c2ccc(F)cc2F)C1 (stereo unspecified)
0.1 (≈ 0.24 µM)	0.13 (≈ 0.311 µM)	0.5 (≈ 1.2 µM)	0.4 (≈ 0.958 µM)	0.4 (≈ 0.958 µM)	0.8 (≈ 1.92 µM)	CC1CN(c2cc3c(cc2F)c(=O)c(C(=O)O)cn3-c2ccc(F)cc2F)CCN1 (stereo unspecified) [TEMAFLOXACIN]
0.4 (≈ 0.927 µM)	0.25 (≈ 0.579 µM)	0.5 (≈ 1.16 µM)	0.4 (≈ 0.927 µM)	0.8 (≈ 1.85 µM)	0.8 (≈ 1.85 µM)	CC1CN(c2cc3c(cc2F)c(=O)c(C(=O)O)cn3-c2ccc(F)cc2F)CC(C)N1 (stereo unspecified)
0.8 (≈ 1.8 µM)	0.5 (≈ 1.12 µM)	1 (≈ 2.24 µM)	0.4 (≈ 0.898 µM)	3.1 (≈ 6.96 µM)	3.1 (≈ 6.96 µM)	CC(C)N1CCN(c2cc3c(cc2F)c(=O)c(C(=O)O)cn3-c2ccc(F)cc2F)CC1
0.1 (≈ 0.248 µM)	0.25 (≈ 0.62 µM)	0.5 (≈ 1.24 µM)	0.4 (≈ 0.992 µM)	0.4 (≈ 0.992 µM)	0.2 (≈ 0.496 µM)	O=C(O)c1cn(-c2ccc(F)cc2F)c2cc(N3CCNCC3)c(F)cc2c1=O
0.4 (≈ 0.927 µM)	0.25 (≈ 0.579 µM)	1 (≈ 2.32 µM)	0.4 (≈ 0.927 µM)	0.8 (≈ 1.85 µM)	3.1 (≈ 7.19 µM)	CCC1CN(c2cc3c(cc2F)c(=O)c(C(=O)O)cn3-c2ccc(F)cc2F)CCN1 (stereo unspecified)
